Assay results published in the array DNA melting data of Ke et al. (doi:10.1101/2024.01.08.574731).

Legend:
[1] = folding enthalpy; higher = less favourable; fluorescence melt of hairpins on a sequencing array, two-state fit; conditions: sodium 0.088 M
How it was run: (§1)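 On a sequenced MiSeq flow cell, library hairpins with annealed Cy3 and quencher oligos were imaged for Cy3 fluorescence in 2.5 °C steps up to 60 °C, in 50 mM Na-HEPES pH 8.0, 25 mM NaCl. Normalisation used pre-quench Cy3 and control constructs. Bootstrapped two-state fits gave melting temperature and folding enthalpy, combined by inverse variance across four replicates and with fitted temperatures raised by 9.35 °C to match UV melts.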

[2] = melting temperature; fluorescence melt of hairpins on a sequencing array, two-state fit, raised by 9.35 °C to match UV melts; conditions: sodium 0.088 M
How it was run: as §1

Sequence | folding enthalpy [1] | Tm [2]
GATCAGCGCCCTGATC ((((((....)))))) | -39.5 kcal/mol | 49 °C
GTAAGAGAAATCTTAC ((((((....)))))) | -22 kcal/mol | 38.6 °C
GTGTAACGAAAGTTCAC (((.(((....)))))) | -20 kcal/mol | 44.6 °C
GATCTCTATGGAGATC ((((((....)))))) | -42.8 kcal/mol | 54.9 °C
GCTAACGAAAGTTACAGC ((((((....)))..))) | -18.3 kcal/mol | 35.1 °C
GATCGGAATTCCGATC ((((((....)))))) | -51 kcal/mol | 56.6 °C
GATGGCGAAAGCCTCATC ((((((....)))..))) | -8.85 kcal/mol | 30.7 °C
GATCGTCTAACGATC ((((((...)))))) | -38.7 kcal/mol | 55.6 °C
GCCCACGAAAGTGTGGC ((((((....))).))) | -30.2 kcal/mol | 62.4 °C
GATCCGTAAACGGATC ((((((....)))))) | -38.2 kcal/mol | 60.3 °C
CGCGGAGCTTTCCGCG ((((((....)))))) | -20.8 kcal/mol | 68.2 °C
GCACCCGGAAACAGGCGC ((.((.(....).)).)) | -22.3 kcal/mol | 32.8 °C
GGATGACGAAAGTCGTCC (((.(((....))).))) | -38.4 kcal/mol | 64.5 °C
GTAGAATCGAAAGATTAC (((..(((....)))))) | -11 kcal/mol | 27.3 °C
GCCCTGCGAAAGCATCGC ((..(((....)))..)) | -7.06 kcal/mol | 33.6 °C
GATCATCCGCATGATC ((((((....)))))) | -35.9 kcal/mol | 47.8 °C
GCTTCGCGAAAGCGGTGC ((..(((....)))..)) | -14.6 kcal/mol | 49.3 °C
GACACCGAAAGGTTAGTC ((((((....)))..))) | -20.4 kcal/mol | 37.5 °C
GATCACTCCGGTGATC ((((((....)))))) | -37.8 kcal/mol | 56.9 °C
GCAGCGCGAAAGCTGTGC (((..((....))..))) | -18.8 kcal/mol | 44.8 °C
GGGTATGGAAACATACCC (((((((....))))))) | -44 kcal/mol | 62.6 °C
GAGGGCGAAAGCCACTC ((((((....))).))) | -13.7 kcal/mol | 53.4 °C
GCTGAGCGAAAGCGTAGC (((..((....))..))) | -21.8 kcal/mol | 62 °C

Sequence | folding enthalpy [1] | Tm [2]
GGCTACGAAAGTAGAGCC ((((((....)))..))) | -20 kcal/mol | 49.5 °C
GATCACCTATGTGATC ((((((....)))))) | -40.1 kcal/mol | 57.1 °C
GCGTACGCACGC ((((....)))) | -17.1 kcal/mol | 56.9 °C
GCGTCCGAAAGGAAGCGC ((((((....)))..))) | -29.7 kcal/mol | 67.4 °C
GATCCAGATCTGGATC ((((((....)))))) | -48 kcal/mol | 54.3 °C
GCGTTGCGAAAGCGATGC ((.(.((....)).).)) | -21.9 kcal/mol | 57.6 °C
GCTCCCGAAAGGGTAGC ((((((....))).))) | -32.2 kcal/mol | 54.4 °C
GTTACAGGAAACTGTAAC (((((((....))))))) | -42.8 kcal/mol | 55.5 °C
GATCACTATGGTGATC ((((((....)))))) | -41.5 kcal/mol | 59 °C
GCCGATCGAAAGATGGGC (((.(((....))).))) | -40.4 kcal/mol | 55.9 °C
GGTAGTGGAAACACTACC (((((((....))))))) | -46.8 kcal/mol | 62.9 °C
GGGAGACGAAAGTCGCCC (((.(((....))).))) | -33 kcal/mol | 66 °C
GTGTATCGAAAGATCAC (((.(((....)))))) | -29.4 kcal/mol | 46 °C
GTAGGGCCGAAAGGCTAC (((..(((....)))))) | -9.3 kcal/mol | 35 °C
GAAACGGGAAACCGTTCC (.(((((....))))).) | -14.6 kcal/mol | 39.4 °C
GTTCTCCGAAAGGATAAC (((.(((....))).))) | -26.4 kcal/mol | 41.2 °C
GCGTGCCACGC ((((...)))) | -21.3 kcal/mol | 57.9 °C
GCTCAGCGAAAGCGGGGC ((.(.((....)).).)) | -25.5 kcal/mol | 59.9 °C
GATGCCGGAAACGACACC (.((.((....)).)).) | -13.5 kcal/mol | 24.4 °C
GCTTGTGGAAACATAGGC ((.(.((....)).).)) | -14.7 kcal/mol | 32 °C
GGTTTTGGAAACGAAATC (.(((.(....).))).) | -12.1 kcal/mol | 25.2 °C
GGTCGTGGAAACACGGCC ((.((((....)))).)) | -56.7 kcal/mol | 61.8 °C
GCGCAAGGAAACTCGCGC ((((.((....)).)))) | -36.1 kcal/mol | 54.6 °C

Sequence | folding enthalpy [1] | Tm [2]
GCAATGCGAAAGCCTGGC ((.(.((....)).).)) | -13.8 kcal/mol | 34.2 °C
GTCAAAGCGAAAGCTGAC (((..(((....)))))) | -21.2 kcal/mol | 48.1 °C
GAAGACGAAAGTCCTTC ((((((....))).))) | -20.8 kcal/mol | 39.2 °C
GATCCCTCGGGGATC ((((((...)))))) | -34.5 kcal/mol | 62.9 °C
GATCAGGCGCCTGATC ((((((....)))))) | -52.1 kcal/mol | 60.8 °C
GGTACTGGAAACAGCACC (((.(((....))).))) | -29.3 kcal/mol | 43.9 °C
GGCGACGCGAAAGCGGCC (((..(((....)))))) | -11.1 kcal/mol | 57.6 °C
GAGGTGGGAAACTACCTC (((((.(....).))))) | -41.1 kcal/mol | 49.7 °C
GGATACGAAAGTAACTCC ((((((....)))..))) | -16 kcal/mol | 30.6 °C
GCGGCGCGAAAGCTCTGC ((.(.((....)).).)) | -22.9 kcal/mol | 47.4 °C
GTCACCGGAAACGACGAC (((..((....))..))) | -24.7 kcal/mol | 31.1 °C
GATCCGCCCGCGGATC ((((((....)))))) | -38.3 kcal/mol | 68.7 °C
GTACGCGAAAGCGACTAC ((((((....)))..))) | -11.9 kcal/mol | 41.9 °C
GCGTCCGAAAGGACCGC ((((((....))).))) | -19.6 kcal/mol | 66.7 °C
GCTGGGCGAAAGCTCCGC ((.(.((....)).).)) | -20.4 kcal/mol | 41.8 °C
GCCATTCGAAAGAAAGGC (((.(((....))).))) | -37 kcal/mol | 49.3 °C
GCGCAGCGAAAGCACCGC (((..((....))..))) | -8.24 kcal/mol | 45.2 °C
CGAACGCGGAAACGCTCG (((..(((....)))))) | -17.2 kcal/mol | 40.5 °C
GAAGGTGGAAACGCTTTC (((.(.(....).).))) | -9.77 kcal/mol | 24.2 °C
GGTCACGAAAGTGTACC ((((((....))).))) | -25.6 kcal/mol | 51.5 °C
GCACAGCGAAAGCGGAGC ((.(.((....)).).)) | -25.9 kcal/mol | 61.6 °C
GATCCTATTAGGATC ((((((...)))))) | -34.6 kcal/mol | 53.4 °C
GCATTGCGAAAGCATGC (((.(((....)))))) | -34.3 kcal/mol | 55.7 °C

Sequence | folding enthalpy [1] | Tm [2]
GTAGATGCGAAAGCATAC (((..(((....)))))) | -11.9 kcal/mol | 31.1 °C
CGGCACGGAAACGTCCCG (((.(((....))).))) | -26 kcal/mol | 42 °C
GATCGGCTGACCGATC ((((((....)))))) | -40.4 kcal/mol | 56.2 °C
CGTTCGGAAACGATGACG ((((((....)))..))) | -20 kcal/mol | 39 °C
GATCTGTGCTCAGATC ((((((....)))))) | -39 kcal/mol | 50.6 °C
GATCACGTTGGTGATC ((((((....)))))) | -37 kcal/mol | 58.2 °C
GATTGCGAAAGCAGCATC ((((((....)))..))) | -9.21 kcal/mol | 24.1 °C
GAGATGGCGAAAGCCCTC (((..(((....)))))) | -10.3 kcal/mol | 32.8 °C
GCGAGGCGAAAGCCCGGC ((..(((....)))..)) | -10.5 kcal/mol | 63.8 °C
CAAAGGAAACTTTG (((((....))))) | -16.2 kcal/mol | 35 °C
GACCGACGAAAGTCAGTC (((.(((....))).))) | -23.5 kcal/mol | 47.9 °C
GTCGCCGAAAGGCGCGAC ((((((....)))..))) | -11.3 kcal/mol | 58.4 °C
GATCTAGTGGTAGATC ((((((....)))))) | -28 kcal/mol | 38 °C
GGTATCCGAAAGGAGACC (((.(((....))).))) | -43 kcal/mol | 58.5 °C
GTTGCTCGAAAGAGAAC (((.(((....)))))) | -20.2 kcal/mol | 34.4 °C
GGGGGGGGAAACCCCTCC ((.((((....)))).)) | -17.5 kcal/mol | 60.9 °C
GATCGTCGGGACGATC ((((((....)))))) | -41.3 kcal/mol | 61.7 °C
GTAGTGTCGAAAGACTAC (((..(((....)))))) | -15.1 kcal/mol | 33.3 °C
GCCGTGCGAAAGCTCTGC ((.(.((....)).).)) | -12.2 kcal/mol | 37.7 °C
GCGTTACGAAAGTATCGC (((.(((....))).))) | -47.6 kcal/mol | 55.2 °C
GCACTGCGAAAGCAACGC ((..(((....)))..)) | -14.2 kcal/mol | 36.2 °C
GCAATGCGAAAGCCTAGC ((.(.((....)).).)) | -11.2 kcal/mol | 26.8 °C
GATCCGCCCCGGATC ((((((...)))))) | -36.8 kcal/mol | 58.4 °C
